Reference: ChEMBL document CHEMBL3045328, “Substituted N-phenylpyrazine-2-carboxamides, their synthesis and evaluation as herbicides and abiotic elicitors” (Molecules, 2007)

Columns and labels:
[1] = Lipophilicity, log P of the compound; assay type: physicochemical; conditions: octanol/water
Spinacia oleracea = test: Inhibition of photosynthetic electron transport in Spinacia oleracea (spinach) chloroplasts assessed as decrease in oxygen evolution measured after irradiated with 250 W halogen lamp by herbicidal assay in presence of electron acceptor 2,6-dichlorophenol-indophenol; assay type: functional; conditions: L., light or radiation study
Procedure, shortened: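 Spinach chloroplasts in phosphate buffer (0.02 mol·L-1, pH 7.2) with sucrose 0.4 mol·L-1, MgCl2 0.005 mol·L-1, NaCl 0.015 mol·L-1; chlorophyll 30 mg/L. DCPIP photoreduction followed under ~100 W/m2 halogen light through 4 cm water filter, 22 °C. Compounds in DMSO (up to 4%). IC50 = molar concentration giving 50% drop in oxygen evolution versus untreated control.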

Chlorella vulgaris = test: Antialgal activity in green algae Chlorella vulgaris assessed as reduction of chlorophyll content; assay type: functional, organism-based
Procedure, shortened: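 Algal suspensions (initial Chl 0.01 mg·L-1) grown 7 days, 16 h light/8 h dark, PAR 80 μmol/m2∙s, pH 7.2, with compound at 0.83–100 μmol·L-1 (DMSO ≤0.25%, same in controls). Chl extracted into methanol, read spectrophotometrically. IC50 = concentration halving chlorophyll versus control, or % of control ± S.D.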

[2] = Chlorella vulgaris, read-out: IC50

logP [1] | Structure (SMILES) | IC50 (Spinacia oleracea) | IC50 (Chlorella vulgaris) | IC50 (Chlorella vulgaris; [2])
3.33 | Cc1ccc(NC(=O)c2cncc(Cl)n2)cc1I | 51 µM | ND(Insoluble) | 
3.76 | Cc1cc(NC(=O)c2cnc(C(C)(C)C)cn2)ccc1Cl | 190 µM |  | 44 µM
3.78 | CC(C)(C)c1ncc(C(=O)Nc2ccccc2F)nc1Cl | 69 µM |  | 89 µM
4.54 | CC(C)(C)c1ncc(C(=O)Nc2ccc(C(F)(F)F)cc2)nc1Cl | 184 µM | ND(Insoluble) | 
2.53 | Cc1cc(NC(=O)c2cncc(Cl)n2)ccc1Cl | 595 µM |  | 80 µM
2.76 | CN(C)C(=O)Nc1ccc(Cl)c(Cl)c1 [DCMU] |  |  | 
